From PubChem
KCNK3 block: human KCNK3 channel inhibition, primary screen | 340,000 compounds, 0.84% hits | B-score at 10 µM | CHO-KCNK3 thallium flux, FluxOR fluorescence; active compounds read low | O14649 | AID 602410;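 active means B-score under library mean minus 4 SD, starting fluorescence ratio at most library mean plus 5 SD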;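 further: more negative B-score means stronger inhibition of thallium flux through KCNK3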
KCNQ1 block: human KCNQ1 channel inhibition; P51787; CHO-K1 KCNQ1, FluxOR thallium flux fluorescence; active compounds read high; B-score at 10 µM; 310,000 compounds, 1.3% hits; AID 2642;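 active means compounds whose thallium flux B-score, printed positive for inhibition, exceeds three library SD while starting fluorescence stays within three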;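 further: channel opened by potassium depolarization with thallium stimulus after 20 min compound exposure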
Kir21 block: inhibitors of mouse Kir2.1 inward-rectifier potassium channel; P35561; HEK293-Kir2.1, FluxOR thallium flux fluorescence; active compounds read low; B-score at 10 µM; 310,000 compounds, 0.85% hits;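 active means fluorescence ratio B-score at or below minus 3 SD of library scores, with starting-brightness B-score within 2 SD, cut at about -4.2 in these data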;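 further: channel flux triggered by added potassium and thallium sulfate stimulus; B-score of peak minus minimum fluorescence over baseline after thallium stimulus; more negative B-score means stronger Kir2.1 block with less thallium influx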
hERG protect: compounds protecting human hERG from proarrhythmic drug block; Q12809; CHO-hERG, FluxOR thallium flux, dofetilide IC70 present; activation (rescue from dofetilide block), less the hit threshold, % at 10 µM; 310,000 compounds, 0.51% hits;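 active means activation above the mean of controls blocked by dofetilide plus 5 SD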;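 further: thallium influx through hERG after potassium depolarization seen as dye fluorescence rise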
KCNQ1 act: human KCNQ1 channel potentiation or activation. P51787. CHO-K1 KCNQ1, thallium flux FluxOR fluorescence; active compounds read high. B-score at 10 µM. 310,000 compounds, 0.35% hits. AID 2648;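 active means fluorescence ratio B-score, a plate-corrected score, at least three library SD, with initial intensity B-score within 5 SD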
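Assay system: stable KCNQ1 CHO-K1 line; medium: assay buffer, equal DMSO in all wells; timing: 90 min dye loading and 20 min compound exposure, both at room temperature; technique: kinetic FluxOR thallium fluorescence, 10-s 1-Hz baseline, 110-s post-stimulus read; read-out basis: B score of baseline-normalized fluorescence ratio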
KCNK9 block: blocks the human KCNK9 two-pore domain potassium channel; HEK293 KCNK9, FluxOR thallium flux fluorescence; active compounds read low; B-score at 10 µM; 310,000 compounds, 1.2% hits; AID 488922;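 active means ratio B-score over 3 SD below the library mean, with starting fluorescence within 5 SD of its mean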;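 further: negative B-score means less thallium flux so channel inhibition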
Active calls of the source: *; i = inactive; · = no result shown. Hits are enriched below; roughly 3.7% of the tested compounds scored in any of these assays.

SMILES | KCNK3 block | KCNQ1 block | Kir21 block | hERG protect | KCNQ1 act | KCNK9 block
O=C(CN1C(=O)NC2(CCc3ccccc32)C1=O)NCC(=O)Nc1ccc(F)cc1 (centres undefined) | i | · | · | · | · | ·
Cc1c(-c2ccccc2)nc2ccccc2c1C(=O)OCC(=O)Nc1ncc(C(F)(F)F)cc1Cl | i | 9* | -0.54 | -10 | i | i
O=C(Nc1ccccc1)c1cccc(S(=O)(=O)NCc2ccco2)c1 | i | i | 1.2 | 7.3* | i | i
C/C=C/c1ccc(OCC(O)CN(C)Cc2ccc(SC)cc2)c(OC)c1 (centres undefined) | i | i | -11* | -20 | i | i
COc1ccc(NC(=O)CCN2CCN(Cc3ccccc3)CC2)c(OC)c1 | i | i | -2.3 | -4 | i | i
Cc1ccc(C(=O)NC(=S)N2CCN(c3cc(C)ccc3C)CC2)cc1 | i | i | 0.05 | 7.7* | i | i
Cc1nc(N2CCN(Cc3ccccc3)CC2)nc2c1C(=O)CC(c1ccco1)C2 (centres undefined) | i | i | -5.3* | -12 | i | i
NC(CCCCc1ccccc1)c1cccc2ccccc12 (centres undefined) | · | i | -11* | -19 | i | i
CC(NC(=O)c1ccc(F)cc1)C1CC2CCC1C2 (centres undefined) | i | i | -1.6 | -6 | i | i
CC1(C)Cc2c(cnn2-c2ccccc2)C(NC(=O)c2ccoc2)C1 (centres undefined) | i | i | -1.5 | -11 | i | i
CC(=O)N1CCC(=NNc2ncc(C(F)(F)F)cc2Cl)CC1 | i | i | 0.21 | -13 | i | i
COCCN1Cc2cccc(C(=O)Nc3ccc(-c4nc5ccccc5[nH]4)cc3)c2C1=O | i | i | 0.04 | -6 | i | i
Cc1ccccc1OCCCC(=O)Nc1ccc(S(=O)(=O)Nc2onc(C)c2C)cc1 | i | i | -0.99 | -10 | i | i
Cc1nnc(N/N=C/c2ccccc2C(F)(F)F)n1N | i | i | 1.2 | -9 | i | i
O=[N+]([O-])c1cc([N+](=O)[O-])c2oc(-c3ccccc3)c(Br)c2c1O | i | 8* | -0.97 | -20 | i | i
COc1cccc(-n2ccnc2SCC(=O)Nc2ccccc2)c1 | i | i | -4.9* | -8 | i | i
CCCN(Cc1ccccc1)C(=S)Nc1ccc(SC(F)F)cc1 | i | 6* | 0.03 | -10 | i | i
Cc1ccc2c(c1)-c1cc(C)nn1C(c1ccc3c(c1)OCO3)N2 (centres undefined) | i | i | -0.43 | -10 | i | -7.6*
CCc1ccc(/C=C\C(=O)N2CCCC2)cc1 | i | i | -0.75 | -6 | i | i
Cc1nnc(N/N=C/c2cc([N+](=O)[O-])c(N3CCC(C)CC3)cc2N2CCC(C)CC2)n1N | i | 10* | 0.69 | -14 | i | i
O=C(CNC(=O)c1cccc(S(=O)(=O)N2CCc3ccccc32)c1)Nc1ccc(F)c(F)c1F | i | · | · | · | · | ·
COc1cc(Nc2nc3c(N)cc(C(F)(F)F)cc3nc2-c2ccccc2)cc(OC)c1OC | i | · | · | · | · | ·
Cc1ccc(C2(C)NC(=O)N(CC(=O)Nc3c(C)n(C)n(-c4ccccc4)c3=O)C2=O)cc1 (centres undefined) | i | i | -0.13 | -7 | i | i
CCn1c(SCC(=O)Nc2nc3ccc(C)cc3s2)nc2c(c1=O)SC(C)C2 (centres undefined) | -11* | i | -0.06 | -9 | i | i
CCCOc1ccc(C(=O)NNC(=S)NC(=O)c2cccs2)cc1 | i | i | -0.39 | 8.8* | 38* | i
SMILES | KCNK3 block | KCNQ1 block | Kir21 block | hERG protect | KCNQ1 act | KCNK9 block
CC#CC(=O)N1CCCC(C(=O)c2ccc(SC)cc2)C1 (centres undefined) | i | i | 0.92 | -1 | i | i
CCCOc1cc(N(CC)CC)ccc1/C=C(/C#N)c1nc2ccc(C)cc2[nH]1 | i | i | -2.4 | -18 | i | -11*
CCOC(=O)c1cc(NC(=O)c2cccs2)ccc1N1CCOCC1 | i | i | -0.08 | 4.7* | i | i
O=C(Oc1cccc(C(=S)N2CCCCC2)c1)c1ccccc1 | i | i | -0.37 | -25 | i | i
O=C(Nc1ccccc1)c1ccccc1OS(=O)(=O)c1ccccc1 | i | i | -0.7 | -4 | i | i
CNC(=O)c1nnsc1S(=O)c1ccc(Cl)cc1 (centres undefined) | i | i | -7.6* | -21 | 13* | i
O=C(c1cccc(-c2ccco2)c1)N1CCCC(N2CCN(c3ccc(F)cc3)CC2)C1 (centres undefined) | i | i | 0.04 | -4 | i | i
COc1c(C)cc(S(=O)(=O)NCc2ccco2)c(C)c1C | i | i | 0.07 | -6 | i | i
CCc1c2ccccc2nn1-c1ccccc1C(=O)C(C)=O | i | i | -4.8* | -2 | i | i
COc1ccc(Cn2ccnc2SCC(=O)Nc2ccccc2OC)cc1 | i | i | -4.5* | -9 | i | i
N#C/C(=C(/O)COC(=O)c1ccc(C#N)cc1)c1nc2ccccc2s1 | i | 6* | 0 | -1 | i | i
COc1cccc(NC(=O)c2ccc3c(c2)OCO3)c1 | i | i | 0 | -3 | i | i
COC(=O)c1c(NC(=S)Nc2ccc(F)cc2[N+](=O)[O-])sc2c1CCCCC2 | i | i | -0.23 | 6.4* | 10* | i
O=C(O)c1ccc(N=NNc2cccc([N+](=O)[O-])c2)cc1 | i | i | 1.5 | -1 | i | i
CC1CN(S(=O)(=O)c2ccc(-c3nc4ccccc4s3)cc2)CC(C)O1 (centres undefined) | i | i | -0.25 | 4.6* | i | i
Cc1[nH]n(-c2ccccc2)c(=O)c1N=Nc1nccs1 | i | i | -0.25 | 114* | 78* | i
CCCS(=O)(=O)c1nc(S(=O)(=O)c2ccc(C)cc2)c(N2CC(C)OC(C)C2)s1 (centres undefined) | i | i | 0.06 | -5 | i | i
Cn1cc(/C=C2\SC(=S)N(NC(=O)c3ccccc3)C2=O)c2ccccc21 | i | i | -0.78 | 9.5* | i | i
NS(=O)(=O)c1cc2c(cc1Cl)NC(Cc1ccccc1)NS2(=O)=O (centres undefined) | i | i | -3.3 | -8 | i | i
COC(=O)c1ccccc1Oc1nc(Cl)cc(OC)n1 | i | i | 0.98 | -5 | i | i
CN1CCN(C(=O)CN(c2ccccc2)S(=O)(=O)N(C)C)CC1 | · | i | 1.5 | 0 | i | i
CC1(C)Cc2c(cnn2-c2cccc(F)c2)C(NC(=O)Cn2cccn2)C1 (centres undefined) | i | i | 0.03 | -11 | i | i
